Results: ChEMBL document CHEMBL3227952, “Potential organ- or tumor-imaging agents. 18. Radioiodinated diamines and bisquaternaries” (J Med Chem, 1979)

What was measured:
Duodenum [1] = assay: Drug uptake in Sprague-Dawley rat duodenum at 6.2 to 10.4 uCi, iv after 0.5 hrs by liquid scintillation counting; format: ADME, organism-based; conditions: in vivo
Outline: (§1)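 Adult male rats (200–420 g) given radioiodinated agent, 6.5–7.0 μCi/mg, in 0.10–0.15 mL of 0.1 N HCl. Dosing was by tail vein under ether. Rats were killed by exsanguination, three at 0.5 h and five at 2 h. Organs were rinsed, blotted and weighed, with duplicate samples counted for radioactivity. Results are % administered dose/g, mean ± SEM.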

[2] = Drug uptake in Sprague-Dawley rat diaphragm at 6.2 to 10.4 uCi, iv after 2 hrs by liquid scintillation counting; format: ADME, organism-based; conditions: in vivo; outline: as §1
Pituitary gland [3] = assay: Drug uptake in Sprague-Dawley rat pituitary at 6.2 to 10.4 uCi, iv after 0.5 hrs by liquid scintillation counting; format: ADME, organism-based; conditions: in vivo, in the assay text read “well-scintillation gamma counting” for “liquid scintillation counting”
Outline: (§2)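 Three rats were killed at 0.5 h and five at 2 h by exsanguination under ether. Organs were rinsed, blotted and weighed, duplicate samples gamma-counted (87% efficiency), expressed as % administered dose/g, mean ± SEM.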

Spleen [4] = assay: Drug uptake in Sprague-Dawley rat spleen at 6.2 to 10.4 uCi, iv after 2 hrs by liquid scintillation counting; format: ADME, organism-based; conditions: in vivo
Pancreas [5] = assay: Drug uptake in Sprague-Dawley rat pancreas at 6.2 to 10.4 uCi, iv after 2 hrs by liquid scintillation counting; format: ADME, organism-based; conditions: in vivo
Heart [6] = assay: Drug uptake in Sprague-Dawley rat heart at 6.2 to 10.4 uCi, iv after 2 hrs by liquid scintillation counting; format: ADME, organism-based; conditions: in vivo, in the assay text read “well-scintillation gamma counting” for “liquid scintillation counting”; outline: as §1
[7] = Drug uptake in Sprague-Dawley rat ventral prostate at 6.2 to 10.4 uCi, iv after 0.5 hrs by liquid scintillation counting; format: ADME, organism-based, Prostate gland; conditions: in vivo
Outline: (§3)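 Adult male Sprague-Dawley rats (200–420 g) with free access to food and water. Under ether anesthesia, each received 6.2–10.4 μCi (6.5–7.0 μCi/mg) of tracer in 0.10–0.15 mL of 0.1 N HCl vehicle, iv via the tail vein. Rats were killed by exsanguination at 0.5 h (3 rats) or 2 h (5 rats). Organs were rinsed, blotted and weighed; duplicate samples were counted. Results are % administered dose/g, mean ± SEM.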

Lung [8] = assay: Drug uptake in Sprague-Dawley rat lung at 6.2 to 10.4 uCi, iv after 2 hrs by liquid scintillation counting; format: ADME, organism-based; conditions: in vivo
[9] = Drug uptake in Sprague-Dawley rat dorsolateral prostate at 6.2 to 10.4 uCi, iv after 2 hrs by liquid scintillation counting; format: ADME, organism-based, Prostate gland; conditions: in vivo; outline: as §1
Kidney [10] = assay: Drug uptake in Sprague-Dawley rat kidney at 6.2 to 10.4 uCi, iv after 2 hrs by liquid scintillation counting; format: ADME, organism-based; conditions: in vivo, in the assay text read “well-scintillation gamma counting” for “liquid scintillation counting”; outline: as §2
[11] = Drug uptake in Sprague-Dawley rat dorsolateral prostate at 6.2 to 10.4 uCi, iv after 0.5 hrs by liquid scintillation counting; format: ADME, organism-based, Prostate gland; conditions: in vivo; outline: as §1
Brain [12] = assay: Drug uptake in Sprague-Dawley rat brain at 6.2 to 10.4 uCi, iv after 0.5 hrs by liquid scintillation counting; format: ADME, organism-based; conditions: in vivo; outline: as §1
Blood [13] = assay: Drug uptake in Sprague-Dawley rat blood at 6.2 to 10.4 uCi, iv after 0.5 hrs by liquid scintillation counting; format: ADME, organism-based; conditions: in vivo; outline: as §1
Blood [14] = assay: Drug uptake in Sprague-Dawley rat blood at 6.2 to 10.4 uCi, iv after 2 hrs by liquid scintillation counting; format: ADME, organism-based; conditions: in vivo; outline: as §1
Adrenal [15] = assay: Drug uptake in Sprague-Dawley rat adrenal at 6.2 to 10.4 uCi, iv after 2 hrs by liquid scintillation counting; format: ADME, organism-based, Adrenal gland; conditions: in vivo; outline: as §1
Duodenum [16] = assay: Drug uptake in Sprague-Dawley rat duodenum at 6.2 to 10.4 uCi, iv after 2 hrs by liquid scintillation counting; format: ADME, organism-based; conditions: in vivo; outline: as §1
Pancreas [17] = assay: Drug uptake in Sprague-Dawley rat pancreas at 6.2 to 10.4 uCi, iv after 0.5 hrs by liquid scintillation counting; format: ADME, organism-based; conditions: in vivo, in the assay text read “well-scintillation gamma counting” for “liquid scintillation counting”; outline: as §2
Liver [18] = assay: Drug uptake in Sprague-Dawley rat liver at 6.2 to 10.4 uCi, iv after 0.5 hrs by liquid scintillation counting; format: ADME, organism-based; conditions: in vivo, in the assay text read “well-scintillation gamma counting” for “liquid scintillation counting”; outline: as §2
[19] = Drug uptake in Sprague-Dawley rat ventral prostate at 6.2 to 10.4 uCi, iv after 2 hrs by liquid scintillation counting; format: ADME, organism-based, Prostate gland; conditions: in vivo; outline: as §3
Kidney [20] = assay: Drug uptake in Sprague-Dawley rat kidney at 6.2 to 10.4 uCi, iv after 0.5 hrs by liquid scintillation counting; format: ADME, organism-based; conditions: in vivo
Spleen [21] = assay: Drug uptake in Sprague-Dawley rat spleen at 6.2 to 10.4 uCi, iv after 0.5 hrs by liquid scintillation counting; format: ADME, organism-based; conditions: in vivo, in the assay text read “well-scintillation gamma counting” for “liquid scintillation counting”; outline: as §2
Thyroid gland [22] = assay: Drug uptake in Sprague-Dawley rat thyroid at 6.2 to 10.4 uCi, iv after 0.5 hrs by liquid scintillation counting; format: ADME, organism-based; conditions: in vivo
Heart [23] = assay: Drug uptake in Sprague-Dawley rat heart at 6.2 to 10.4 uCi, iv after 0.5 hrs by liquid scintillation counting; format: ADME, organism-based; conditions: in vivo; outline: as §1
[24] = Drug uptake in Sprague-Dawley rat bone marrow at 6.2 to 10.4 uCi, iv after 0.5 hrs by liquid scintillation counting; format: ADME, organism-based; conditions: in vivo; outline: as §1
[25] = Drug uptake in Sprague-Dawley rat bone marrow at 6.2 to 10.4 uCi, iv after 2 hrs by liquid scintillation counting; format: ADME, organism-based; conditions: in vivo; outline: as §1
Thyroid gland [26] = assay: Drug uptake in Sprague-Dawley rat thyroid at 6.2 to 10.4 uCi, iv after 2 hrs by liquid scintillation counting; format: ADME, organism-based; conditions: in vivo
Liver [27] = assay: Drug uptake in Sprague-Dawley rat liver at 6.2 to 10.4 uCi, iv after 2 hrs by liquid scintillation counting; format: ADME, organism-based; conditions: in vivo, in the assay text read “well-scintillation gamma counting” for “liquid scintillation counting”; outline: as §2
Adrenal [28] = assay: Drug uptake in Sprague-Dawley rat adrenal at 6.2 to 10.4 uCi, iv after 0.5 hrs by liquid scintillation counting; format: ADME, organism-based, Adrenal gland; conditions: in vivo; outline: as §1
Brain [29] = assay: Drug uptake in Sprague-Dawley rat brain at 6.2 to 10.4 uCi, iv after 2 hrs by liquid scintillation counting; format: ADME, organism-based; conditions: in vivo; outline: as §1
Testes [30] = assay: Drug uptake in Sprague-Dawley rat testes at 6.2 to 10.4 uCi, iv after 0.5 hrs by liquid scintillation counting; format: ADME, organism-based, Testis; conditions: in vivo
Testes [31] = assay: Drug uptake in Sprague-Dawley rat testes at 6.2 to 10.4 uCi, iv after 2 hrs by liquid scintillation counting; format: ADME, organism-based, Testis; conditions: in vivo
Pituitary gland [32] = assay: Drug uptake in Sprague-Dawley rat pituitary at 6.2 to 10.4 uCi, iv after 2 hrs by liquid scintillation counting; format: ADME, organism-based; conditions: in vivo
Lung [33] = assay: Drug uptake in Sprague-Dawley rat lung at 6.2 to 10.4 uCi, iv after 0.5 hrs by liquid scintillation counting; format: ADME, organism-based; conditions: in vivo, in the assay text read “well-scintillation gamma counting” for “liquid scintillation counting”; outline: as §2
[34] = Drug uptake in Sprague-Dawley rat diaphragm at 6.2 to 10.4 uCi, iv after 0.5 hrs by liquid scintillation counting; format: ADME, organism-based; conditions: in vivo; outline: as §1

Drug uptake (Duodenum [1]): 0.485 % ID/g | Drug uptake [2]: 0.293 % ID/g | Drug uptake (Pituitary gland [3]): 0.533 % ID/g | Drug uptake (Spleen [4]): 0.988 % ID/g | Drug uptake (Pancreas [5]): 0.617 % ID/g | Drug uptake (Heart [6]): 0.44 % ID/g | Drug uptake [7]: 0.296 % ID/g | Drug uptake (Lung [8]): 2.261 % ID/g | Drug uptake [9]: 0.436 % ID/g | Drug uptake (Kidney [10]): 1.67 % ID/g | Drug uptake [11]: 0.32 % ID/g | Drug uptake (Brain [12]): 0.063 % ID/g | Drug uptake (Blood [13]): 0.073 % ID/g | Drug uptake (Blood [14]): 0.041 % ID/g | Drug uptake (Adrenal [15]): 1.577 % ID/g | Drug uptake (Duodenum [16]): 0.343 % ID/g | Drug uptake (Pancreas [17]): 0.657 % ID/g | Drug uptake (Liver [18]): 1.008 % ID/g | Drug uptake [19]: 0.293 % ID/g | Drug uptake (Kidney [20]): 1.926 % ID/g | Drug uptake (Spleen [21]): 0.844 % ID/g | Drug uptake (Thyroid gland [22]): 2.457 % ID/g | Drug uptake (Heart [23]): 0.553 % ID/g | Drug uptake [24]: 0.44 % ID/g | Drug uptake [25]: 0.682 % ID/g | Drug uptake (Thyroid gland [26]): 3.476 % ID/g | Drug uptake (Liver [27]): 0.949 % ID/g | Drug uptake (Adrenal [28]): 1.732 % ID/g | Drug uptake (Brain [29]): 0.088 % ID/g | Drug uptake (Testes [30]): 0.036 % ID/g | Drug uptake (Testes [31]): 0.048 % ID/g | Drug uptake (Pituitary gland [32]): 0.681 % ID/g | Drug uptake (Lung [33]): 2.384 % ID/g | Drug uptake [34]: 0.38 % ID/g
SMILES: NCc1ccc(CN)c([125I])c1
